Only some compounds are listed: those with a hit (about 9.3% of all), similar ones and a draw of the others.
D1 mod: allosterically modulates the human D1 dopamine receptor; B-score at 10 µM; hit rate 5.9% among 58,000; HEK293 D1, CRE-luciferase, dopamine EC30 potentiation; actives deviate in either direction;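 active = luminescence count or its row- and column-corrected plate score outside the 99.7% band of the plate's sample wells, on either side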
Ecoli tolC: blocks growth of E. coli BW25113 tolC mutant; OD615; growth inhibition, % at 10 µM (by protocol); hit rate 2.2% among 65,000; AID 573;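 active = growth inhibition at or above a cutoff equal to the mean over every tested compound plus 3 SD, cut at about 60% in these data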;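 note: growth measured after 20 h incubation at 37 °C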
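Test system: E. coli BW25113 ΔtolC::kan bacteria; incubation: 37 °C, 20 h exposure; medium: LB broth supplemented with 50 µg/mL kanamycin; read-out basis: percent growth inhibition; signal: A615 absorbance measurement; compound: 10 µM final, single dose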
PostGolgi ctrl: inhibits growth of the yeast control strain; inhibition, % at 10 µM; hit rate 5% among 98,000; AID 738; efflux-deficient yeast background strain, growth absorbance A615, 16 h
hDAT+cocaine: changed human dopamine transporter uptake under cocaine IC80. LLC-PK1 hDAT cells, [14C]-dopamine uptake with cocaine IC80; actives deviate in either direction. B-score at 10 µM. hit rate 1.3% among 110,000;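 active = Z score or B-score, a plate-position-corrected score, falls beyond the plate's 99.7% confidence bounds, in either direction; inactive = both scores lie inside the 99.7% bounds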
Target sequence (Q01959 whole entry, looked up): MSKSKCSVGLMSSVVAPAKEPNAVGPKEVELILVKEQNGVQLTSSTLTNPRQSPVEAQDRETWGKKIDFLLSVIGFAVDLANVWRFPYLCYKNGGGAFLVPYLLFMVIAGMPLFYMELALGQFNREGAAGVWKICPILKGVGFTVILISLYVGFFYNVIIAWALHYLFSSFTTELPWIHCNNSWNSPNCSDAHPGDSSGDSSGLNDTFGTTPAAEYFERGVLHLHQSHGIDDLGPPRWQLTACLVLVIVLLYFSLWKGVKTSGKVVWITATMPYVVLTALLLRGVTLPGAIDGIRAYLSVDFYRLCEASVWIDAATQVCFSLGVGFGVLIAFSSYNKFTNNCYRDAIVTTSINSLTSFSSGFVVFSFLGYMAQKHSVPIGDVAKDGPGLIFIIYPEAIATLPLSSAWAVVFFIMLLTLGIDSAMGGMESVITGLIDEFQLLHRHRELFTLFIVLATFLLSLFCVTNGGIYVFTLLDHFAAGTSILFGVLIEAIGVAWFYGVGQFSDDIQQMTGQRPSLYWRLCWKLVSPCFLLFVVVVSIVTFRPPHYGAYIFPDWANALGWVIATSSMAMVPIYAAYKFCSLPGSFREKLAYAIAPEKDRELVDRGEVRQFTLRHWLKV
PostGolgi yeast: growth inhibition of a yeast mutant, post-Golgi transport screen; post-Golgi transport phenotypic cell assay; inhibition, % at 10 µM; hit rate 0.9% among 98,000;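 note: yeast cells grown in 1536-well plates; yeast grown about 18 h at 30C before absorbance read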
Ecoli WT expand: growth inhibitors of E. coli BW25113 wild type; growth inhibition, % at 100 µM; AID 710; hit rate 0.15% among 98,000; OD600 absorbance;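 active = growth inhibition above about 50% at one test dose, limit read from the data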;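 note: growth measured after 20 h incubation at 37 °C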
Hits are given with their value; . = inactive; / = no result given. Cut-off read from the data, not from the text of the source, unless noted: active = inhibition above about 30%; inactive = the rest.

SMILES	D1 mod	Ecoli tolC	PostGolgi ctrl	hDAT+cocaine	PostGolgi yeast	Ecoli WT expand
CC(=O)C1=C(N2CCCCC2)CCC1=O	.	.	32	.	.	.
COc1nc(OCC#N)nc(N(C)C)n1	/	/	.	.	.	.
Cc1nn(-c2ccc(C(=O)O)cc2)c(C)c1Oc1ccccc1O	/	/	.	.	.	.
COc1ccc(-c2ccc(N)[n+](CCCC(=O)O)n2)cc1	/	/	/	.	/	/
Cn1ncc2c(=O)n(CC(=O)NC34CC5CC(CC(C5)C3)C4)cnc21	/	/	.	.	.	.
CCSc1nsc(SCC)c1C(N)=O	.	.	.	.	.	.
Cc1ccc(C)c(NC(=O)c2ccccc2O)c1	.	80	.	.	.	.
C=C(C)c1nc(N)nc(N)n1	.	.	.	.	.	.
CCSc1cc(C2C(C(=O)OC)=C(C)NC3=C2C(=O)CCC3)c(C)o1 (configuration not stated)	.	.	.	.	.	.
CC(=O)C(Sc1ccc2nnc(-c3ccc(F)cc3)n2n1)C(C)=O	.	.	.	.	.	.
CC1CN(C(c2cccs2)c2sc3ncnn3c2O)CC(C)O1 (configuration not stated)	.	.	.	.	.	.
[O-][n+]1c2c(c3c4non(O)c4ccc31)CCCC2	/	/	82	.	31	.
O=C(Nc1ccccc1-c1ccccc1)C12CC3CC(CC(C3)C1)C2	/	/	.	.	.	.
Cc1ccc(C2CC(C(F)(F)F)n3nc(C(=O)NCc4ccco4)cc3N2)cc1 (configuration not stated)	.	.	32.1	.	.	.
Oc1c(Cl)cc(Cl)cc1Sc1cc(Cl)cc(Cl)c1O	.	.	/	-4.3	/	/
Cc1nc(SCC(=O)N2CCN(c3ccccc3)CC2)c2oc3ccccc3c2n1	.	.	35	.	.	.
COC(=O)C1=C(C(=O)OC)[C@@H]2N(C)c3ccc(OC)cc3[C@@]23C[C@@H](C(=O)OC)N(C(=O)c2cc(C)oc2C)C3=N1	/	/	/	.	/	/
Nc1nnc(SCc2cccc(C(F)(F)F)c2)s1	.	.	.	-2.7	.	.
COc1ccc(OC)c(-c2cc(C(=O)N3CCc4ccccc4C3)no2)c1	.	69	41	2.9	.	.
COc1cccc(C2/C(=C(/O)c3ccc(C)cc3)C(=O)C(=O)N2Cc2ccco2)c1 (configuration not stated)	.	76.8	/	/	/	/
Cc1ccccc1OCCCCn1cnc2ccccc21	/	/	36.5	.	.	.
Cn1nc(C(=O)N2CCc3ccccc3C2)c2ccccc2c1=O	/	/	.	0.78	.	.
CCCCNc1oc(-c2ccc(OC)cc2)nc1S(=O)(=O)c1ccccc1	/	/	.	.	.	.
O=C(Nc1cccc2c1CCCC2)c1ccncc1	/	/	/	.	/	/
Cc1ccc(-c2cc(C(=O)Nc3cc(C)on3)c3ccccc3n2)c(C)c1	.	.	37	.	.	.
SMILES	D1 mod	Ecoli tolC	PostGolgi ctrl	hDAT+cocaine	PostGolgi yeast	Ecoli WT expand
CC1CCCN(S(=O)(=O)c2ccc(S(=O)(=O)NC(C)c3cccs3)cc2)C1 (configuration not stated)	/	/	.	.	.	.
Cc1cccc(NC(=O)CSc2nnc([C@@H](N)Cc3ccccc3)o2)c1C	/	/	.	.	.	.
CCOC(=O)c1c(C)c(C(=O)N2CCCCCC2)c(C)n1C	/	.	.	.	.	.
CCc1ccc(C2CC(c3ccco3)=NN2S(C)(=O)=O)cc1 (configuration not stated)	/	/	.	.	.	.
N#CC(C#N)=C/C(C#N)=C(/N)N1CCN(c2ccc(Cl)cc2)CC1	/	/	31	.	47	.
Cn1c(NC(=O)Cc2ccc(F)cc2)cc(=O)n(C)c1=O	.	.	.	.	.	.
Brc1ccc(OCc2ccccc2)c(CNCc2ccncc2)c1	/	/	95	.	101	.
CCOc1ccc(OCC)c(NC(=O)CN2CCC(NC(=O)c3cccc(F)c3)CC2)c1	.	.	.	3.27	.	.
Cc1cccc(C(C)Nc2ccc([N+](=O)[O-])cn2)c1 (configuration not stated)	/	/	.	.	.	.
Cc1nc2ccccc2n2c(-c3ccccc3)c3c(=O)n(C)c(=O)n(C)c3c12	/	/	47	.	.	.
CCC(C)(C(=O)NC1CCCCC1)N(Cc1ccco1)C(=O)c1ccccn1 (configuration not stated)	/	/	.	.	.	.
Clc1ccc(Sc2oc(/C=N/n3cnnc3)cc2Br)cc1	.	.	47	.	.	.
COc1ccc(-c2noc(CCC(=O)NCCCN3CCC(C)CC3)n2)cc1	.	.	.	.	.	.
COc1ccc(-c2nc3c(c(=O)[nH]c(=O)n3Cc3ccccc3)n2Cc2ccccc2)cc1	/	/	35	.	.	.
COc1ccc(-c2nnc(SCC(=O)N(Cc3ccccc3)C(C)(C)C)o2)cc1OC	.	.	.	.	.	.
CCN(c1ccccc1)S(=O)(=O)c1ccc(NC(=S)NC(=O)c2ccc(Br)o2)cc1	/	/	.	.	.	.
O=C(NCCCN1CCOCC1)c1cccs1	.	.	.	.	.	.
COc1ccccc1N1CCN(C(CNS(=O)(=O)c2cc(F)ccc2F)c2cccnc2)CC1 (configuration not stated)	.	.	/	/	/	/
O=C1OC(c2ccc3c(c2)OCO3)N(C(=O)c2ccc(Cl)c(Cl)c2)c2ccccc21 (configuration not stated)	/	/	30.0	.	.	.
O=C(NC(C(=O)c1ccccc1)n1ccc(=O)[nH]c1=O)c1ccccc1 (configuration not stated)	.	.	30.4	.	.	.
CCN(C(=O)CSc1nnc(Cn2nnc3ccccc32)o1)c1nc(C)cs1	/	/	/	.	/	/
CCOC(=O)N1CCC2(CC1)C(C#N)=C(N)Oc1c2sc2nc(C)cc(C)c12	.	.	55	.	.	.
COc1cc(C)c(C(C)C)cc1S(=O)(=O)NCCCn1ccnc1	.	.	.	.	.	.
N#CC1=C(N)Oc2cc(O)ccc2C1c1ccccc1 (configuration not stated)	.	.	.	.	.	.
O=C(Nc1ccc(Cl)cc1)N1CCCC1	.	.	.	.	.	.
SMILES	D1 mod	Ecoli tolC	PostGolgi ctrl	hDAT+cocaine	PostGolgi yeast	Ecoli WT expand
Cc1cc(C)c(Cn2cnc(-c3ccc([N+](=O)[O-])cc3)c2)c(C)c1	/	/	33	.	.	.
CC1CC(C)CN(C(=O)CSCC(=O)Nc2nc(-c3cccs3)cs2)C1 (configuration not stated)	/	.	71.7	/	.	.
O=S(=O)(c1ccc(Oc2ccc(Br)cc2)cc1)N1CCOCC1	.	.	63	.	.	.
CCN(C(=O)CSc1nnc(Cn2nnc3ccccc32)o1)c1nc(-c2ccccc2)cs1	.	.	35	.	.	.
COc1ccc(OC)c(C2/C(=C(/O)c3ccc(C)cc3)C(=O)C(=O)N2Cc2ccco2)c1 (configuration not stated)	.	.	/	/	/	/
O=C(Nc1nc(-c2ccccc2)cs1)C1CCCCN1S(=O)(=O)c1ccccc1 (configuration not stated)	.	.	35	.	.	.
COc1ccc(NC(=O)CC2SC(=NCc3ccccc3OC)NC2=O)cc1 (configuration not stated)	-4	.	.	.	.	.
CCC(C)NC(=O)C(NS(=O)(=O)c1ccc2c(c1)c(=O)n(C)c(=O)n2C)c1ccccc1 (configuration not stated)	-5.6	.	.	.	.	.
